Screens (PubChem)
This is a sample that favours compounds with a hit; in the whole collection about 4.1% have one here.
KCNK3 inh = human KCNK3 channel inhibition, primary screen | CHO-KCNK3 thallium flux, FluxOR fluorescence; hits give low values | AID 602410 | 340,000 compounds, 0.84% hits | B-score at 10 µM | O14649;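 active means B-score under library mean minus 4 SD, starting fluorescence ratio at most library mean plus 5 SD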;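 further: more negative B-score means stronger inhibition of thallium flux through KCNK3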
Target sequence (O14649 whole entry, looked up): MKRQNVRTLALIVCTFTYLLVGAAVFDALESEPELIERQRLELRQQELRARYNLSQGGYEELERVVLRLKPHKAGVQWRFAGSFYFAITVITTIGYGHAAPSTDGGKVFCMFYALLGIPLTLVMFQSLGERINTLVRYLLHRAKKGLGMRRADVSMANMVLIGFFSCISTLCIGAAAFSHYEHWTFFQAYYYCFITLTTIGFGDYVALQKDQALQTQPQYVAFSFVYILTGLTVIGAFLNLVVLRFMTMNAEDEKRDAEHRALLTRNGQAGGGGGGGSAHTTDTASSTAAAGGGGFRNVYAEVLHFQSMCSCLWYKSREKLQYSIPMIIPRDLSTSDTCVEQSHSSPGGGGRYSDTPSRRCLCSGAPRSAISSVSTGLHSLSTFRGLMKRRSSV
KCNQ1 act = potentiators or activators of human KCNQ1 potassium channel. P51787. B-score at 10 µM. 310,000 compounds, 0.35% hits. CHO-K1 KCNQ1, thallium flux FluxOR fluorescence; hits give high values;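 active means fluorescence ratio B-score, a plate-corrected score, at least three library SD, with initial intensity B-score within 5 SD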
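Doses: Single concentration per compound, DMSO matched to controls | Test system: KCNQ1-transfected CHO-K1 cells | Timing: 90 min dye loading and 20 min compound exposure, both at room temperature | Measured by: Kinetic FluxOR thallium fluorescence, 10-s 1-Hz baseline, 110-s post-stimulus read | Medium: Assay buffer with matched DMSO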
hERG protect = hERG (human) protection from proarrhythmic block; Q12809; CHO-hERG, FluxOR thallium flux, dofetilide IC70 present; AID 1511; activation (rescue from dofetilide block), less the hit threshold, % at 10 µM; 310,000 compounds, 0.51% hits;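 active means activation above the mean of controls blocked by dofetilide plus 5 SD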;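 further: thallium influx through hERG after potassium depolarization seen as dye fluorescence rise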
Cl transport mod = modulates chloride dependent transport by human KCC2 | Q9H2X9 | KCC2 cells, thallium flux FluoZin-2 fluorescence | B-score of Tl+ flux slope (higher = more flux/activation; lower = inhibition) at 10 µM | 190,000 compounds, 2.2% hits | AID 1456;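 active means thallium flux slope and its plate-corrected score both differing from the plate sample mean at a set confidence after two filtering rounds, in either direction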;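 further: slope of fluorescence scaled to starting intensity during 10 to 20 s after thallium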
KCNQ1 block = human KCNQ1 channel inhibition | P51787 | AID 2642 | CHO-K1 KCNQ1, FluxOR thallium flux fluorescence; hits give high values | 310,000 compounds, 1.3% hits | B-score at 10 µM;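 active means compounds whose thallium flux B-score, printed positive for inhibition, exceeds three library SD while starting fluorescence stays within three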;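 further: channel opened by potassium depolarization with thallium stimulus after 20 min compound exposure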
KCNK9 inh = human KCNK9 channel inhibition; Q9NPC2; HEK293 KCNK9, FluxOR thallium flux fluorescence; hits give low values; B-score at 10 µM; 310,000 compounds, 1.2% hits;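 active means ratio B-score over 3 SD below the library mean, with starting fluorescence within 5 SD of its mean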;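 further: negative B-score means less thallium flux so channel inhibition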
Target sequence (Q9NPC2 whole entry, looked up): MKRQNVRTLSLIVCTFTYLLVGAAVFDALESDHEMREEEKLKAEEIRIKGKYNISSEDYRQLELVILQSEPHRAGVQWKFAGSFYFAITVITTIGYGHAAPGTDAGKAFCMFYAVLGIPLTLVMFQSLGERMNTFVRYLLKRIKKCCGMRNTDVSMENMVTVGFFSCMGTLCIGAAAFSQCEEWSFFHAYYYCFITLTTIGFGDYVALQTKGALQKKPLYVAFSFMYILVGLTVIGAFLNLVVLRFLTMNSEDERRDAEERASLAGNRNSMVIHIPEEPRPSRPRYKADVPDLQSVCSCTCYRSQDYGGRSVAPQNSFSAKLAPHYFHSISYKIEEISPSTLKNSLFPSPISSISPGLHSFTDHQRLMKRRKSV
KCNQ1 block val = confirmation of human KCNQ1 potassium channel inhibitors. 1,600 compounds, 93% hits. KCNQ1 cell line, FluxOR thallium flux fluorescence. inhibition, % at 10 µM. shares compounds with KCNQ1 block;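 active means primary screen active, with duplicate mean exceeding buffer control mean plus 3 SD of buffer wells, cut at about 28% in these data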
CHO Tl flux = activity in parental CHO cells lacking KCNQ1; parental CHO-K1, FluxOR thallium flux fluorescence ratio; hits give low values; zero means no signal rise above baseline; 1,600 compounds, 21% hits; fluorescence ratio (Tl flux) at 10 µM; shares compounds with KCNQ1 block; AID 588366;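 active means mean of duplicate thallium-flux fluorescence ratios in parental host cells more than 5 SD below the buffer control mean, cut at about 0.38 in these data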;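 further: ratio is peak minus minimum fluorescence divided by baseline fluorescence; actives read low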
KCNQ1 APC inh = blocks human KCNQ1 current in automated patch clamp. 490 compounds, 20% hits. shares compounds with KCNQ1 block. AID 624120. KCNQ1-CHO cells. calls only at 10 µM;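 active means KCNQ1 current drop exceeding 3 SD of negative control wells, seen in both duplicate runs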;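 further: steady state current during a 2 s step from -80 to +40 mV; negative values mean current inhibition and positive values mean potentiation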
KCNQ2 spec = rat KCNQ2 inhibition in KCNQ1 inhibitor specificity screen | shares compounds with KCNQ1 block | KCNQ2 cells, FluxOR thallium flux fluorescence | inhibition, % at 10 µM | 1,600 compounds, 71% hits | AID 651746;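 active means mean percent inhibition of the KCNQ2 thallium signal more than 5 SD above the buffer-only control wells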;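 further: KCNQ2 expressed in CHO cells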
KCNQ1-KCNE1 inh = selectivity of KCNQ1 inhibitors: inhibition of human KCNQ1/KCNE1 channel; shares compounds with KCNQ1 block; KCNQ1/KCNE1 cells, FluxOR thallium flux fluorescence; inhibition, % at 10 µM; 1,600 compounds, 77% hits; AID 652147;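 active means mean percent inhibition of duplicate wells above the buffer-only control mean plus 3 SD of those controls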
Each line names hits and unclear results; the compound was inactive in the other large screens (follow-up assays come after a bar, where shown).

O=C(Cc1cccc(NC(=O)C2CCCN(C(=O)c3ccccc3)C2)c1)Nc1ccc(C(=O)N2CCOCC2)cc1 (configuration not stated)	none (no result: KCNQ1 act, hERG protect, Cl transport mod, KCNQ1 block, KCNK9 inh)
CC(C)CNC(=O)[C@H](Cc1ccccc1)NC(=O)c1cccs1	none (no result: Cl transport mod)
Cc1nnsc1SCCNC(=O)Nc1ccc(Cl)cc1	KCNQ1 block 7 | KCNQ1 block val 67.0 | CHO Tl flux inactive | KCNQ2 spec inactive | KCNQ1-KCNE1 inh 35.5%
COC(=O)Cc1cc(=O)n2[nH]c(C)c(-c3ccccc3)c2n1	none (no result: Cl transport mod)
COc1ccc(CN(C)C(=O)Cn2ccc(N)nc2=O)cc1OC	none (no result: KCNQ1 act, hERG protect, Cl transport mod, KCNQ1 block, KCNK9 inh)
COc1c(S(=O)(=O)N2CCN(C)CC2)ccc(Cl)c1Cl	KCNQ1 block 7 (no result: Cl transport mod) | KCNQ1 block val inactive | CHO Tl flux inactive | KCNQ2 spec inactive | KCNQ1-KCNE1 inh 56%
Cc1cc(C)nc(NC(=NCCc2c[nH]c3ccccc23)NC(=O)Nc2ccc(Cl)cc2)n1	KCNQ1 block 6 | KCNQ1 block val 47.5 | CHO Tl flux inactive | KCNQ2 spec 88.3% | KCNQ1-KCNE1 inh 89.5%
COc1ccc(C)cc1S(=O)(=O)N1CCN(C/C=C/c2ccccc2)CC1	none (no result: KCNQ1 act, hERG protect, Cl transport mod, KCNQ1 block, KCNK9 inh)
COc1ccc(C(=O)C2CCCN(Cc3cc(Cl)ccc3O)C2)c(OC)c1 (configuration not stated)	KCNQ1 block 6 (no result: Cl transport mod) | KCNQ1 block val 61.5 | CHO Tl flux inactive | KCNQ2 spec 121.7% | KCNQ1-KCNE1 inh 85.5%
Cc1cccc[n+]1CCCCCCCCCC[n+]1ccccc1C	none
Cc1c(CCOC(=O)c2ccccc2)sc[n+]1CC(=O)c1ccc(Br)cc1	none (no result: Cl transport mod)
C=CCNc1nc(C(=O)OCC(=O)c2ccc(Cl)cc2)cs1	none (no result: Cl transport mod)
CCN(Cc1ccncc1)Cc1cn[nH]c1-c1cc(OC)c(OC)c(OC)c1	none (no result: Cl transport mod)
COc1cc(NC(=O)[C@@H](NC(=O)c2ccco2)C(C)C)c(OC)cc1NC(=O)c1ccccc1	none
Cn1c(SCC(=O)c2ccc3c(c2)NC(=O)CO3)nc2ccccc21	none
Cc1ccc(NC(=O)CSc2nc3ccccc3c(=O)n2CCCN2CCCCC2)cc1Cl	KCNQ1 block 7 | KCNQ1 block val 85 | CHO Tl flux 0.36 | KCNQ2 spec 85% | KCNQ1-KCNE1 inh 84%
CCOc1ccccc1NC(=O)COC(=O)C1CCC(=O)N1 (configuration not stated)	none (no result: KCNQ1 act, hERG protect, Cl transport mod, KCNQ1 block, KCNK9 inh)
Cc1cccc(NC(=O)c2ccc3c(c2)C(=O)N(c2ccccc2C)C3=O)n1	none (no result: Cl transport mod)
O=S(=O)(NCCNc1ncc(C(F)(F)F)cc1Cl)C(F)(F)F	KCNQ1 block 6 | KCNQ1 block val 40 | CHO Tl flux inactive | KCNQ2 spec inactive | KCNQ1-KCNE1 inh inactive
N#CCC(=O)N/N=C/c1ccc(N2N=C(c3ccccc3)CC2c2ccccc2)cc1 (configuration not stated)	none (no result: Cl transport mod)
CCOC(=O)C(C(=O)OCC)c1cc(Br)c2noc3c2c1C(=O)c1ccccc1-3	KCNQ1 block 16 (no result: Cl transport mod) | KCNQ1 block val 183 | CHO Tl flux 0.15 | KCNQ2 spec inactive | KCNQ1-KCNE1 inh inactive
C=CCN(c1nc(C)c(Br)c(OC)n1)S(=O)(=O)c1ccc(C)cc1	KCNQ1 block 7 (no result: Cl transport mod) | KCNQ1 block val 113.0 | CHO Tl flux inactive | KCNQ1 APC inh inactive | KCNQ2 spec 118.0% | KCNQ1-KCNE1 inh 83.0%
Cc1cn(CC(=O)NCc2ccc3c(c2)OCO3)c(=O)[nH]c1=O	none (no result: KCNQ1 act, hERG protect, Cl transport mod, KCNQ1 block, KCNK9 inh)
COc1ccccc1-c1cnn2c(NCCc3ccccc3)cc(C)nc12	KCNQ1 block 7 (no result: Cl transport mod) | KCNQ1 block val 66 | CHO Tl flux inactive | KCNQ2 spec 75% | KCNQ1-KCNE1 inh 119%
CCOC(=O)CNC(c1ccccc1)c1cc(Br)ccc1NC(=O)OCC (configuration not stated)	none
COc1ccccc1-n1c(SCC(=O)NC2CCS(=O)(=O)C2)nc2cc([N+](=O)[O-])ccc21 (configuration not stated)	none
O=C(Nc1ccc(NC(=S)NC(=O)c2ccccc2F)cc1)c1cccs1	KCNQ1 block 6 | KCNQ1 block val 94 | CHO Tl flux inactive | KCNQ1 APC inh active | KCNQ2 spec 63% | KCNQ1-KCNE1 inh 132%
O=C(CN1C(=O)NC(c2ccccc2)(c2ccccc2)C1=O)NCc1ccc(F)cc1	none (no result: KCNQ1 act, hERG protect, Cl transport mod, KCNQ1 block, KCNK9 inh)
CC(C)Cn1c(=O)c(C(=O)Nc2ccccc2S(N)(=O)=O)c(O)c2ccccc21	KCNQ1 block 8 | KCNQ1 block val 118 | CHO Tl flux inactive | KCNQ2 spec 63% | KCNQ1-KCNE1 inh 148%
Clc1cc(Br)ccc1OCCCNCc1ccccc1	KCNQ1 block 7 | KCNQ1 block val 67.5 | CHO Tl flux inactive | KCNQ2 spec 90.0% | KCNQ1-KCNE1 inh inactive
Cc1ccc(OCCSc2nc3ccccc3n2CC(=O)O)c(C(C)C)c1	none (no result: Cl transport mod)
CCOC(=O)N(C)c1ccc(C(O)(C(F)(F)F)C(F)(F)F)cc1	KCNQ1 block 8 | KCNQ1 block val 74 | CHO Tl flux inactive | KCNQ2 spec 79% | KCNQ1-KCNE1 inh 80%
O=C(CN1CCOCC1)Nc1nc(-c2ccc(Cl)cc2)cs1	KCNQ1 block 6 (no result: Cl transport mod) | KCNQ1 block val 56 | CHO Tl flux inactive | KCNQ2 spec inactive | KCNQ1-KCNE1 inh 60%
COc1ccc(N(C(=O)CNC(=O)c2ccco2)C(C(=O)NCC2CCCO2)c2ccc(OC)c(OC)c2)cc1 (configuration not stated)	none (no result: Cl transport mod)
O=c1[nH]c2ccccc2c(O)c1-c1ccccc1	none
c1ccc(-c2csc(N3CCCCCC3)n2)cc1	none (no result: Cl transport mod)
